CHRM1 antagonist = human CHRM1 antagonism. inhibition, % at 3 µM. AID 588852. P11229. CHO-K1 hM1, Fluo-8 calcium fluorescence, ACh EC80 antagonist. 360,000 tested, 1.3% active;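 active = percent inhibition above its own plate's cutoff, namely the mean of that plate's compound wells plus 3 SD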;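 note: peak over basal fluorescence ratio during 140 s after agonist addition; 0% = ACh EC80 plus DMSO and 100% = DMSO alone without agonist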
CHRM5 agonist = agonists of human muscarinic M5 receptor (CHRM5); P08912; CHO-K1 hM5 cells, Fluo-8 calcium fluorescence; 0% DMSO wells, 100% maximal acetylcholine response; activation, % at 3 µM; 360,000 tested, 0.19% active;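 active = activation above the run's mean over test compounds plus 3 SD, cut at about 23% in these data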;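 note: signal is peak over basal fluorescence ratio across the kinetic read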
Target sequence (P08912 whole entry, looked up): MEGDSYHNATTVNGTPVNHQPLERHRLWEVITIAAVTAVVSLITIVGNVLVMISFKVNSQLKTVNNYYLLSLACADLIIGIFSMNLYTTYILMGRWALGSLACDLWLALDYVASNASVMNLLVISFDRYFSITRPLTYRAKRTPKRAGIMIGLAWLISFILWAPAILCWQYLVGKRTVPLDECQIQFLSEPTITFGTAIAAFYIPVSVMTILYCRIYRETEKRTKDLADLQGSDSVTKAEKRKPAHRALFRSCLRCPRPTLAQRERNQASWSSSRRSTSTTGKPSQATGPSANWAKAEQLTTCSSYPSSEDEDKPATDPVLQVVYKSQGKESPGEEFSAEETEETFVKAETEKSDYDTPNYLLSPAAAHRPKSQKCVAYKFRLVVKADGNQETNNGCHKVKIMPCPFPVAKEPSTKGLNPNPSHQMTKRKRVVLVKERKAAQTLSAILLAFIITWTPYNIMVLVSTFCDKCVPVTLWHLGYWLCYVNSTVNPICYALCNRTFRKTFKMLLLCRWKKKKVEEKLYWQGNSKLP
M5 antag = CHRM5 antagonism in calcium assay; P08912; CHO-hM5 cells, Fluo-8 calcium fluorescence, ACh EC80; inhibition, % at 3 µM; 360,000 tested, 0.59% active; AID 624040;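 active = inhibition above a per-plate cutoff, the mean of that plate's test compounds plus 3 SD, cut at about 27% in these data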;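 note: 0% = acetylcholine EC80 with DMSO and 100% = DMSO without agonist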
CHRM5 PAM = CHRM5 positive allosteric modulation; activation, % at 3 µM; P08912; CHO-K1 hM5, Fluo-8 calcium, ACh EC20 PAM; 0% = ACh EC20, 100% = ACh EC100; 360,000 tested, 0.3% active;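 active = activation above the run cutoff, the mean activation of all test compounds plus 3 SD, cut at about 18% in these data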
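system = human M5 receptor in CHO-K1 cells | compound = one concentration, 3 µM final (nominal) | schedule = Post-acetylcholine fluorescence recording 140 s | signal = Fluo-8 calcium dye fluorescence, kinetic read | benchmarks = low control EC20 acetylcholine (0%), high control EC100 acetylcholine (100%) | repeats = singlicate, one well per test compound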
M1 PAM = positive allosteric modulators of human M1 muscarinic receptor; 360,000 tested, 0.088% active; CHO-K1 hM1, Fluo-8 calcium fluorescence, ACh EC20; 0% = ACh EC20, 100% = maximal ACh; P11229; activation, % at 3 µM; in the data active = activation above about 19%, passing the limit was not always enough
M1 ag = agonists of human M1 muscarinic receptor | CHO-K1 hM1, Fluo-8 calcium fluorescence, agonist mode; 0% DMSO, 100% acetylcholine EC100 | activation, % at 3 µM | 360,000 tested, 0.33% active | AID 588814;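 active = activation above the run's mean compound activation plus 3 SD, cut at about 16% in these data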;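 note: peak over basal fluorescence ratio within a 140 s kinetic read after compound addition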
The depositor's hits bear a star; · = no result shown. Only some compounds are listed: those with a hit (about 2% of all), similar ones and a draw of the others.

SMILES	CHRM1 antagonist	CHRM5 agonist	M5 antag	CHRM5 PAM	M1 PAM	M1 ag
COc1ccc(NC(=S)N2CCN(C(c3ccccc3)c3ccccc3)CC2)cc1OC	38*	-10	23	-19	-25	-8
COc1cc(-c2cc(NC=O)c3ncc(-c4cccc(C(F)(F)F)c4)n3c2)cc(OC)c1OC	-6	0	5	0	14	1
CCOC(=O)C1CCN(c2c(C(=O)c3ccccc3)cnc3ccc(CC)cc23)CC1	-2	1	-5	-1	-1	-1
Cc1ccc(-n2ncc(C#N)c2N)cc1	-3	1	4	1	2	-3
CN(C)CCCN(C(=O)c1ccc(Cl)s1)c1nc2cc3c(cc2s1)OCO3	8	-6	2	-2	-6	1
COc1cc(/C=N/NC(=O)c2ccc(CSc3nncn3C)cc2)cc(OC)c1O	-2	1	10	8	7	-3
COc1cc(/C=C(/NC(=O)c2ccccc2)C(=O)N2CCN(C)CC2)c([N+](=O)[O-])cc1OC	-7	2	1	-2	6	-5
COCC(C)NS(=O)(=O)c1ccc(NC(=O)c2ccccn2)cc1 (stereo not given)	-29	-3	30*	-18	2	3
CCN(CC)CCOC(=O)C1c2ccccc2Oc2ccccc21	99*	-7	100*	-16	-22	-9
Cc1cc(C(=O)NC2CCCc3c2cnn3-c2ccc(C(C)(C)C)cc2)nn1C (stereo not given)	33*	-1	35*	-16	-7	2
CC(O)(C#CCN1CCCCCC1)c1ccccc1 (stereo not given)	41*	-6	26	-16	-30	-9
CCC(=O)N1CCN(c2ccc(NC(=S)NC(=O)COc3ccccc3)cc2)CC1	30*	8	11	-16	-16	2
CC(NC(=O)C12CC3CC(C1)CC(n1cncn1)(C3)C2)C12CC3CC(CC(C3)C1)C2 (stereo not given)	2	4	-6	5	0	-4
O=C(Nc1ccccc1N1CCOCC1)c1cc(-c2ccco2)nc2ccccc12	38*	3	25	-17	-12	2
COc1cc(C)ccc1OCc1cc(C(=O)NC(c2ccccn2)C(F)(F)F)no1 (stereo not given)	-10	1	4	-5	8	-1
COc1ccc(/C=C/CN2CCC(CO)(Cc3ccccc3Cl)CC2)cc1	31*	-4	9	-18	-31	-9
CCn1c(SCC(=O)N/N=C/c2ccccc2OCC(=O)O)nnc1-c1ccc(C)cc1	-9	7	37*	26*	7	-5
OC(c1ccc(F)c(F)c1)c1nc(-c2ccc3c(c2)OCO3)cs1 (stereo not given)	-11	1	2	-8	0	-3
CC(C)C[C@H]1CN(CCCC[C@H]2CNC(=O)C(=O)N2Cc2ccccc2)C(=O)C(=O)N1Cc1ccccc1	·	-5	-2	6	·	·
COc1ccccc1-c1cc(NC=O)c2ncc(-c3cccc(C(F)(F)F)c3)n2c1	-24	-1	0	-3	31*	5
COc1ccccc1C(NC(=O)C1CCN(CCOc2ccccc2)CC1)c1ccccn1 (stereo not given)	-2	-1	3	-4	2	-8
O=C(NCC(c1ccco1)N1CCCCC1)c1ccc(COc2ccc(Cl)cc2)cc1 (stereo not given)	80*	-8	24	-36	-26	-5
CCOCCn1c(CN2CCN(c3ccccc3)CC2)nc2c1c(=O)n(C)c(=O)n2C	0	-4	2	-5	-5	-5
Fc1ccc(-n2nnc(-c3cccnc3)n2)cc1	-24	2	8	3	18	-1
CCN1CCN(C2CCCCC2NS(=O)(=O)c2ccccc2)CC1 (stereo not given)	34*	-10	15	-8	-15	-5
SMILES	CHRM1 antagonist	CHRM5 agonist	M5 antag	CHRM5 PAM	M1 PAM	M1 ag
Cc1c(C(=O)N2CCN(c3ccc(F)cc3)CC2)sc2ncnc(N3CCN(c4ccccn4)CC3)c12	32*	-1	10	-12	-20	-7
Cc1cccc(C(=O)Nc2ccccc2C(=O)OCC(=O)Nc2ccc(C#N)cc2)c1	8	0	28*	-16	-6	-3
N#Cc1ccc(C(=O)NCC(c2ccco2)N2CCCCC2)cc1 (stereo not given)	14	-4	-1	-1	-10	-5
CCN(CC)C(=O)c1ccccc1NC(=O)CN1C(=O)c2ccccc2C1=O	-9	-4	7	4	11	-2
CSc1ccc(CN(C)C(=O)C(Cc2ccccc2)NC(=O)c2ccccc2)cc1 (stereo not given)	44*	4	16	-14	-14	0
CC1(C(=O)NS(=O)(=O)c2ccccc2)CCN1C(=O)CC1CC1 (stereo not given)	-14	0	4	-2	4	-1
Cc1cccc(NS(=O)(=O)c2cc(OCC(N)=O)c(C)cc2Cl)c1	-13	28*	5	-9	5	10
CCCNC(=O)COC(=O)c1cc(-c2ccc(OC)cc2)nc2ccccc12	-8	-5	7	-2	8	-7
O=C1C=CC(n2cc(F)c(=O)[nH]c2=O)O1 (stereo not given)	-19	1	8	-3	13	-2
O=C(NNc1c2ccccc2nc2ccccc12)c1ccccc1O	9	-2	34*	-16	-9	-6
N#Cc1c(F)cccc1N1CCN(Cc2ccc3c(c2)OCO3)CC1	66*	-5	20	-5	-35	-12
COC(=O)[C@@]12C[C@@H](CC(=O)NCCc3ccccc3OC)C(=O)N(Cc3ccco3)C1=CCC(C)(C)C2	·	-1	-4	-1	·	·
CCCCCCN[C@H]1CCC2C3CC=C4C[C@@H](O)CC[C@]4(C)C3CC[C@@]21C (stereo not given in full)	90*	-10	12	-18	-30	-4
COc1ccccc1NC(=O)Cc1nnc(SCC(=O)NC2CCCC2)n1C	-2	-2	23	-7	-2	-5
Clc1cccc(CN2CCC(Cc3ccccc3)CC2)c1	11	-6	0	-19	-16	-10
O=[N+]([O-])c1ccc(N/N=C/C=C/c2ccco2)cc1	35	29*	32*	-23	-14	12
CCC1CCCCN1CCCNC(=O)c1nn(C)c2c1CS(=O)(=O)c1ccccc1-2 (stereo not given)	-1	-8	5	2	-1	-5
CCOC(=O)/C(C#N)=N/Nc1ccc(S(=O)(=O)N2CCc3ccccc32)cc1	12	4	27*	-14	-5	-1
Cc1cccc(C)c1NC(=O)C(C1CC1)n1c(-c2ccc(=O)[nH]c2)nc2ccccc21 (stereo not given)	·	1	-21	21*	·	·
Cc1ccc(-c2nc(SC(C)C(=O)NC3CC3)n[nH]2)cc1 (stereo not given)	-11	0	10	-1	9	-1
O=C(NCCN1CCOCC1)c1ccc2c(c1)N(Cc1ccccc1)C(=O)c1ccccc1S2	10	-4	-9	7	-1	-2

Screening data deposited in PubChem BioAssay by The Scripps Research Institute Molecular Screening Center.
